# These entries were drawn from the full list.
# Apaf1 activ – activators of human Apaf-1 apoptosome, primary screen, biochemical, DEVD-Rh110 fluorescence, uHTS. Apoptotic protease-activating factor 1 (Homo sapiens), O14727. Apaf-1 apoptosome caspase-3 activation; stronger effect = lower value. activity change, negative = activation, % at 20 µM. 330,000 tested, 0.31% active. AID 489031, 2010;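 active = activity change at or below -40% at 20 µM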
# Target sequence (O14727 whole entry, looked up): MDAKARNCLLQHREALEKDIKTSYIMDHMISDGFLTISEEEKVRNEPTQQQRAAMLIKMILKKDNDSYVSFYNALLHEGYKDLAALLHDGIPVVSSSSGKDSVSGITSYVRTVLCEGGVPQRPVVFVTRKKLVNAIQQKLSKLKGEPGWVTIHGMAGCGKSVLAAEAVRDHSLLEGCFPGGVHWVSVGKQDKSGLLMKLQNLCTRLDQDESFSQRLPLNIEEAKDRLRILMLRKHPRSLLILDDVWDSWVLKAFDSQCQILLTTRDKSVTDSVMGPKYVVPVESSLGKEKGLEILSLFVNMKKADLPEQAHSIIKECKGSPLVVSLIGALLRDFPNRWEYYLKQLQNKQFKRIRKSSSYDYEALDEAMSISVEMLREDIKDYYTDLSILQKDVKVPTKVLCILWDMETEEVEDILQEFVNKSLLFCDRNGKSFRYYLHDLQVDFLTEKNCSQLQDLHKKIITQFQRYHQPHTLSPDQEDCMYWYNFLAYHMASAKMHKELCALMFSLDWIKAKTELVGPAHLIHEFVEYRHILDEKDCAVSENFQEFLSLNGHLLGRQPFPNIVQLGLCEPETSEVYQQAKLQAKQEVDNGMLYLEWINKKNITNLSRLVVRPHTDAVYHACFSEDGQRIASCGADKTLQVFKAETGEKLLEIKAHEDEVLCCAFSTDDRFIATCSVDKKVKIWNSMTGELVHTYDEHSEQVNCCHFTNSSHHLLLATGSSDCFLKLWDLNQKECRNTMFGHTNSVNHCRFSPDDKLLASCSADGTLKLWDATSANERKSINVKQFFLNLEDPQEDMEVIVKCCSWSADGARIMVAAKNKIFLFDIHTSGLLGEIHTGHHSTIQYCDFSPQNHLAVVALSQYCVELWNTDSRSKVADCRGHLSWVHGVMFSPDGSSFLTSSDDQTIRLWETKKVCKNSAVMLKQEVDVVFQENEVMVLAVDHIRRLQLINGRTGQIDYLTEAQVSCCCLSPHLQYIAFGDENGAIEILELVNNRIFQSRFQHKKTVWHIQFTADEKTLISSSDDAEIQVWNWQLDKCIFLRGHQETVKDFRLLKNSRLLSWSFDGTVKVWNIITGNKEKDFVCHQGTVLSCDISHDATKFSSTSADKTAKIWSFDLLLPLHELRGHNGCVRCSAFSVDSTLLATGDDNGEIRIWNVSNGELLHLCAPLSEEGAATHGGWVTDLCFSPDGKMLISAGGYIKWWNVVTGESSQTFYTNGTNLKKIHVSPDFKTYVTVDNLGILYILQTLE
#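 System: Reconstituted apoptosome of Apaf-1, cytochrome c, caspase-9, procaspase-3 | Reagent: dATP, cytochrome c, and (Z-DEVD)2-Rh110 caspase-3 substrate | Times: 30 min compound preincubation and 50 min reaction, both room temperature | Detection: Caspase-3-released Rh110 fluorescence, 540 nm emission, 480 nm excitation | Measure: Caspase-3 activity via Apaf-1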
# Rh110 interf act – Rh110 fluorescence interference by putative Apaf-1 activators, confirmation, artefact control for Apaf-1 activator project, biochemical, 20 µM; shares compounds with Apaf1 activ; quenched caspase reaction, Ex480/Em540; fluorescence interference (activity change), % at 20 µM, hits read low; 980 tested, under 10 active; AID 504616, 2011;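 active = mean activity change at or below -40% when tested at 20 µM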
# Apaf-1 act conf2 – Apaf-1 activators, single-dose retest, confirmation, biochemical, fluorescence, DEVD-Rh110, 20 µM. shares compounds with Apaf1 activ. reconstituted apoptosome caspase-3 activity; stronger effect = lower value. activity change, negative = activation, % at 20 µM. 980 tested, 5% active;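 active = mean activity change at or below -40%, meaning activation of 40% or more, at 20 µM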
# * marks the source's active call; other numbers are inactive results; nt = not tested or not shown.
SMILES,Apaf1 activ,Rh110 interf act,Apaf-1 act conf2
COc1cc(Br)c(C(=O)c2nccc3cc(OC)c(OC)cc23)cc1OC,88.8,nt,nt
COC(=O)c1c(NC(=O)c2nc3ccccc3s2)sc2c1CC(C)(C)NC2(C)C,58.2,nt,nt
CC1=NN(c2ccc(C)cc2)C(=O)/C1=C\c1ccc(Br)s1,89.1,nt,nt
CCc1ccc(OCCNc2cc(N3CCNC(C)C3)ccc2[N+](=O)[O-])cc1 (stereo not drawn),75.0,nt,nt
CCN(CC(=O)Nc1ccccc1OC)C(=O)CN1C(=O)NC(C)(c2ccccc2)C1=O (stereo not drawn),49.5,nt,nt
O=C(OCc1cc(Cl)ccc1OC(F)F)c1ccc([N+](=O)[O-])o1,66.4,nt,nt
COc1ccc(S(=O)(=O)Oc2ccc3cccc(N)c3c2)cc1,88.0,nt,nt
O=C(NNc1cc(N2CCOCC2)nc(N2CCOCC2)n1)c1ccc(Cl)cc1Cl,47.4,nt,nt
COc1ccc(CCNC(=O)C(=O)NCC2CCCN2S(=O)(=O)c2ccc(OC)cc2)cc1 (stereo not drawn),61.1,nt,nt
Cc1ccnc2c1ccc1c(C)ccnc12,44.5,nt,nt
Cc1ccc(C)c(S(=O)(=O)c2c(C)cc(C)nc2Cl)c1,-303.0*,1.2,7.7
COc1ccc(-c2noc(-c3ccccc3C(=O)NCc3ccco3)n2)cc1OC,-324.2*,3.8,-3.6
CCn1cc(C(=O)Nc2ccc(NC(=O)c3ccco3)cc2)c(=O)c2ccc(C)nc21,-58.8*,-8.1,-3.6
CN1CCN(c2ccc(S(=O)(=O)N3CCCCC3)cc2NC(=O)c2ccc3ccccc3c2)CC1,-154.8*,4.2,7.6
CC(C)CCn1c(CN2CCOCC2)nc2c1c(=O)n(C)c(=O)n2C,-44.2*,8.8,12.5
O=C(CC1Nc2cccc3cccc(c23)NC1=O)Nc1ccc(F)cc1 (stereo not drawn),95.6,nt,nt
Fc1ccc(F)c(C2=NNC(=Nc3ccccc3F)SC2)c1,-44.9*,5.2,16.3
CCOc1ccc(NS(=O)(=O)c2ccc(C(=O)N(CC)CC(=O)NCc3cccs3)cc2)cc1,61.2,nt,nt
Cc1ccc2[nH]c(=O)c(C(c3nnnn3CC3CCCO3)N3CCc4ccccc4C3)cc2c1 (stereo not drawn),66.0,nt,nt
O=C(C1CC(=O)N(c2ccc3c(c2)OCCO3)C1)N1CCCC(C(F)(F)F)C1 (stereo not drawn),-44.8*,4.7,2.3
CC1(c2ccccc2)NC(=O)N(NC(=O)CSc2n[nH]c(N)n2)C1=O (stereo not drawn),-278.9*,1.4,2.2
C=CCn1c(N)c(C(=O)NCC2CCCO2)c2nc3ccccc3nc21 (stereo not drawn),77.7,nt,nt
CN(C)C=Nc1ccc2nc3c(cc2c1)[nH]c1ccccc13,46.4,nt,nt
CN1CCc2nc(SCC(=O)Nc3cccc(F)c3)c(C#N)c(-c3cccs3)c2C1,67.4,nt,nt
COCCn1c(N)c(C(=O)NCc2cccs2)c2nc3ccccc3nc21,95.2,nt,nt
SMILES,Apaf1 activ,Rh110 interf act,Apaf-1 act conf2
CN(C)C(=O)c1ccc(NC(=O)COc2cccc(Oc3ccccc3)c2)cc1,61.1,nt,nt
CN1CCN(CC(=O)N2CCn3c4c(c5cc(C6CCCCC6)ccc53)CCCC42)CC1 (stereo not drawn),58.2,nt,nt
Cc1ccc(SC2=C(Sc3ccc(C)cc3)C(=O)c3ccccc3C2=O)cc1,64.3,nt,nt
O=C1CCCC2=C1C1(O)C(=O)c3ccccc3C1(O)O2 (stereo not drawn),92.1,nt,nt
COc1ccc(C)cc1NC(=O)CN1C(=O)C2CC=CCC2C1=O (stereo not drawn),-315.2*,0.7,8.7
CCCN1CCCc2cc(CN)ccc21,83.9,nt,nt
CC(C)c1ccccc1OCC(=O)N(C)CC(=O)Nc1ccc(F)cc1,-504.5*,-1.9,8.8
CC(C)n1cnc2c(NCc3ccccc3)cc(N[C@H](C)CO)cc21,96.7,nt,nt
CCOC(=O)N1CCC(NC(=O)c2ccc3c(c2)sc2nc(-c4ccc(OC)cc4)cn23)CC1,43.7,nt,nt
Cc1cccc(C)c1NC(=O)CN(C)C(=O)c1ccccc1SCC(=O)N1CCCC1,42.0,nt,nt
CC(=O)c1c(C)[nH]c(C(=O)CSc2ccc(F)cc2)c1C,-212.7*,4.7,5.4
COc1ccc(C(=O)N(C)C(C)c2ccon2)cc1OC1CCN(C(C)C)CC1 (stereo not drawn),-314.8*,13.0,14.0
CCCCn1c(=O)[nH]c(=O)c2c1nc(-c1ccc([N+](=O)[O-])cc1)n2CC,-45.2*,2.3,-1.4
N=C1CCC(=N)c2c1c(O)c1ccccc1c2O,77.4,nt,nt
CCCC[n+]1ccn(C2=C([O-])c3ccccc3C(=O)/C2=N\S(=O)(=O)c2ccc(Br)cc2)c1,58.8,nt,nt
CS(=O)(=O)N(CC(=O)N1CCc2ccccc2C1)c1cccc(Br)c1,-257.5*,2.5,13.6
